{"source": "paper PMC8137654", "about": "(Bioconjugate chemistry, 2021)", "key": {"human osteoclasts": {"tested_on": "human osteoclasts", "experiment": "Activation of OFS-1 adsorbed on HAp by resorbing human osteoclasts", "format": "cell-based", "outline": "(§1)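 HAp […]-coated polystyrene wells were pre-treated with 5.0 μM OFS-1 and washed with PBS. They were then seeded with human osteoclasts, alone or co-cultured with RPMI-8226-Luc myeloma cells, with or without 30 nM odanacatib. Wells were imaged by bright-field and fluorescence microscopy (time-lapse video) for 24 h at 37 °C to record resorption pits and probe fluorescence.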"}, "[1]": {"tested_on": "osteoclasts co-cultured with RPMI-8226-Luc human multiple myeloma cells", "experiment": "Activation of OFS-1 on HAp by osteoclasts co-cultured with RPMI-8226-Luc cells", "format": "cell-based", "outline": "as §1"}, "Ctsk [2]": {"target": "T1, Ctsk (Homo sapiens, UniProt P43235)", "T1 sequence (P43235 115-329)": "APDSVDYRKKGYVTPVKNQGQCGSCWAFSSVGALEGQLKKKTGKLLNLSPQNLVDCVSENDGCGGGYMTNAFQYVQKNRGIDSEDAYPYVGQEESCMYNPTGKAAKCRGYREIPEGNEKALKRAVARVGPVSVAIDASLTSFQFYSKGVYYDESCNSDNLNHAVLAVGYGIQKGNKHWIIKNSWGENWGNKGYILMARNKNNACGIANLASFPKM", "settings": "cited from earlier work"}, "[3]": {"settings": "ref [14]; cited from earlier work"}, "Ctsk [4]": {"target": "T1, Ctsk", "experiment": "Kinetics of Ctsk-catalyzed OFS-1 activation in solution", "format": "biochemical"}, "[5]": {"experiment": "OFS-1 fluorescence in water without enzyme", "format": "physicochemical", "settings": "10 μM OFS-1 in water, 48 h, 37 °C"}, "Ctsk [6]": {"target": "T1, Ctsk", "format": "biochemical", "outline": "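Probe kept in solution at pH 7 with 20 nM initial human Ctsk. Ctsk inhibitor added to the assay mixture at 0, 1, 5, 10, 30, 50 or 100 nM (n = 3). Fluorescence followed over time through a 2 h incubation, with an enzyme-free control.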"}, "Ctsk [7]": {"target": "T1, Ctsk", "experiment": "Ctsk-induced fluorogenesis of OFS-1 pre-adsorbed on HAp with/without odanacatib", "format": "biochemical", "settings": "HAp treated overnight with 0.5 μM OFS-1 in 50 mM acetate pH 5.5, washed; 20 nM Ctsk, 37 °C, 2 h", "outline": "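[…] (HAp)-coated polystyrene wells soaked overnight in probe in acetate buffer, then washed repeatedly with water to remove unbound probe. Wells covered with human Ctsk, with Ctsk inhibitor at 0, 1, 5, 10, 30, 50 or 100 nM (n = 3). Fluorescence read at 1 min intervals in a plate reader at 37 °C.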"}, "[8]": {"tested_on": "RPMI-8226-Luc human multiple myeloma cells engrafted in NSG/BLT humanized mice", "experiment": "In vivo fluorescence imaging of multiple myeloma-induced osteolysis", "design": "species or system mouse", "outline": "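NSG mice were co-grafted with human CD34+ hematopoietic stem cells, liver and thymus and irradiated (NSG/BLT). RPMI-8226-Luc cells (15×10^6 per mouse, 100 μL) were given by tail vein; controls received vehicle. Seven days later, 100 μL of 50 μM OFS-1 was injected retro-orbitally. In vivo fluorescence and bioluminescence imaging was done 3, 4 and 5 wk after cell injection, plus ex vivo micro-CT. Control n = 1, myeloma mice n = 3.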"}, "[9]": {"experiment": "Adsorption on hydroxyapatite and bone mineral"}, "Ctsk [10]": {"target": "T1, Ctsk", "settings": "reported value; ref [25]; cited from earlier work"}}, "note": "Entries after “also recorded” stand apart in the source; their conditions may differ. Non-standard residues stand in square brackets, D forms with d. Residues, ends and D or L forms follow the SMILES beside them. ξ: configuration not given here. *: point of attachment. X1 = COc1cc(N=Nc2ccccc2[N+](=O)[O-])c(C)cc1N=Nc1ccc(N(C)CCCC(=O)*)cc1; X2 = O=C(O)c1cc(C(=O)*)ccc1-c1c2ccc(=O)cc-2oc2cc(O)ccc12; X3 = O=P(O)(O)C(O)(CCN*)P(=O)(O)O; ξH = NC(Cc1c[nH]cn1)C(=O)O; ξQ = NC(=O)CCC(N)C(=O)O; ξP = O=C(O)C1CCCN1; βAla = NCCC(=O)O", "data": [{"compound": "CC(C)(F)C[C@H](N[C@@H](c1ccc(-c2ccc(S(C)(=O)=O)cc2)cc1)C(F)(F)F)C(=O)NC1(C#N)CC1", "note": "[odanacatib]", "values": [{"measurement": "pit formation by osteoclasts with odanacatib", "setting": "human osteoclasts; 30 nM odanacatib", "value": "pit formation was again observed"}, {"measurement": "osteoclast-induced OFS-1 fluorescence with odanacatib", "setting": "human osteoclasts; 30 nM odanacatib (Figure S9)", "value": "fluorescence was suppressed"}, {"measurement": "OFS-1 fluorescent signal in co-culture with odanacatib", "setting": "[1]; 30 nM odanacatib", "value": "effectively inhibited"}]}, {"compound": "HPGGPQ", "values": [{"measurement": "cleavage by Ctsk", "setting": "Ctsk [2]; ref [24]", "value": "selectively cleaved by Ctsk"}, {"measurement": "Ctsk cleavage site (original peptide)", "setting": "Ctsk [2]; well-established cleavage site, no reference at this place", "value": "Gly-Gly bond"}]}, {"compound": "NCCC(O)(P(=O)(O)O)P(=O)(O)O", "note": "[pamidronate]", "values": [{"measurement": "bone-affinity", "setting": "[3]", "value": "high bone-affinity"}]}, {"compound": "COc1cc(N=Nc2ccccc2[N+](=O)[O-])c(C)cc1N=Nc1ccc(N(C)CCCC(=O)NCC(=O)NC(Cc2c[nH]cn2)C(=O)N2CCCC2C(=O)NCC(=O)NCC(=O)N2CCCC2C(=O)NC(CCC(N)=O)C(=O)NCC(=O)NCCC(=O)N[C@@H](CCCCNC(=O)c2ccc(-c3c4ccc(=O)cc-4oc4cc(O)ccc34)c(C(=O)O)c2)C(=O)NCCC(O)(P(=O)(O)O)P(=O)(O)O)cc1", "note": "(stereo partly drawn) [OFS-1] (X1-G[ξH][ξP]GG[ξP][ξQ]G[βAla]K(X2)-X3)", "values": [{"measurement": "dependence of fluorescence intensity on OFS-1 concentration", "setting": "Ctsk [4]; 25 nM human Ctsk, 50 mM sodium acetate pH 5.5, 2.5 mM EDTA, 1 mM DTT, 37 °C, Supplementary Figure S3", "value": "depended linearly on the OFS-1 concentration up to 1 μM"}, {"measurement": "catalytic efficiency (kcat/Km)", "setting": "Ctsk [4]; Ctsk 2.5 nM (Fig. 2), 50 mM NaOAc pH 5.5, 37 °C", "value": "0.97 × 10^5 M-^1 s-^1"}, {"measurement": "fluorescence on exposure to Ctsk", "setting": "Ctsk [4]; Ctsk 2.5–20 nM, in solution or pre-adsorbed on HAp", "value": "strong fluorescence"}, {"measurement": "cleavage efficiency relative to Abz-HPGGPQ-EDN2Ph (less efficient)", "setting": "Ctsk [4]; OFS-1 vs literature value of Abz-HPGGPQ-EDN2Ph, ref [25] for the comparator", "value": "only fourfold less efficiently"}, {"measurement": "extrinsic fluorescence in water without enzyme", "setting": "[5]", "value": "virtually undetectable"}, {"measurement": "time-course of OFS-1 fluorescent activity", "setting": "Ctsk [6]; OFS-1 0.5 μM, 20 nM Ctsk, in solution, pH 7", "value": "fluorescent activity was immediately observed within 10 min and reached a plateau thereafter"}, {"measurement": "OFS-1 fluorescence without enzyme", "setting": "Ctsk [6]; control lacking enzyme, 2 h incubation", "value": "essentially unchanged"}, {"measurement": "Ctsk-dependent fluorescence of HAp-adsorbed OFS-1", "setting": "Ctsk [7]", "value": "time-course increase of fluorescent intensity; also recorded: Bright Ctsk-dependent fluorescence was again observed"}, {"measurement": "OFS-1 fluorescence without osteoclasts", "setting": "human osteoclasts; control wells, 5.0 μM OFS-1, not seeded with osteoclasts", "value": "not significantly fluorescent"}, {"measurement": "OFS-1 fluorescent signal in co-culture", "setting": "[1]; OFS-1 5.0 μM pre-treated HAp wells, osteoclasts + RPMI-8226-Luc", "value": "robust activation of OFS-1 fluorescent signals"}, {"measurement": "OFS-1 fluorescent signal compared to solitary osteoclasts", "setting": "[1]; osteoclasts + RPMI-8226-Luc vs solitary osteoclasts", "value": "increased by RPMI-8226-Luc cells"}, {"measurement": "time from which distinct in vivo fluorescent signal was detected", "setting": "[8]; 100 μL of 50 μM OFS-1 retro-orbital, weeks after RPMI-8226-Luc cell injection", "value": 4, "unit": "wk"}, {"measurement": "detection relative to myeloma cell luminescence", "setting": "[8]; NSG/BLT humanized mice injected with RPMI-8226-Luc cells", "value": "before the co-localized luminescence of the myeloma cells could be detected"}, {"measurement": "in vivo OFS-1 signal relative to tumor site / osteolysis lesions", "setting": "[8]; another mouse, cervical area, post-mortem micro-CT", "value": "extensive osteolysis lesions (arrows), which corresponded to the sentinel OFS-1 signal; also recorded: a strong fluorescent signal was detected at (and extending beyond) the bioluminescent tumor site"}, {"measurement": "in vivo OFS-1 signal in control animals", "setting": "[8]; physiological level of bone resorption, control n = 1", "value": "did not show the OFS-1 signal"}, {"measurement": "adsorption on HAp and bone mineral", "setting": "[9]", "value": "avidly adsorbed by hydroxyapatite (HAp) and bone mineral surfaces; also recorded: strongly and specifically binds to bone surfaces"}]}, {"compound": "NCCCC(O)(P(=O)(O)O)P(=O)(O)O", "note": "[alendronate]", "values": [{"measurement": "bone-affinity", "setting": "[3]", "value": "high bone-affinity"}]}, {"compound": "Abz-HPGGPQ-EDN2Ph", "values": [{"measurement": "catalytic efficiency", "setting": "Ctsk [10]", "value": 426000, "unit": "M⁻¹ s⁻¹"}]}]}
